CendR NRP1 mod: modulators of CendR peptide binding to human neuropilin-1 | O14786 | FAM-RPARPAR peptide binding to NRP-1, fluorescence polarization | inhibition, % at 25 µM | 360,000 compounds, 0.85% hits | AID 602438;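 active means inhibition or corrected inhibition above about 18%, plus a signal ratio from 0.5 to 1.5, limit read from the data, passing the limit was not always enough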
ARFGAP1 inh: rat ARFGAP1 inhibition | Q62848 | Arfgap1-stimulated ARF1 GTP hydrolysis, GDP FP detection | inhibition, % at 16.5 µM | 360,000 compounds, 0.26% hits | AID 651572;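 active means inhibition above a per-plate limit, mean inhibition of low control wells plus 3 SD, cut at about 25% in these data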;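 further: 0% = DMSO wells with enzyme and 100% = wells lacking Arfgap1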
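Material: rat Arfgap1 catalytic domain, aa 1-136; also added: human ARF1(Δ1-17)-GTP substrate; compound dosing: one concentration, 16.5 µM, DMSO 1.26%; incubation: GTP hydrolysis reaction 2 h at 25 °C; measured by: Tracer-displacement fluorescence polarization with EDTA stop, 620/688 nm; evaluation: % inhibition from polarization; repeats: one replicate per compound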
Exocytosis inh: lytic granule exocytosis inhibition; TALL-104 LAMP-1 surface exposure, flow cytometry; cells stimulated with thapsigargin and PMA; inhibition, % at 10 µM; 360,000 compounds, 0.66% hits; AID 651702;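 active means inhibition above about 55%, limit read from the data; inconclusive means no clear call, values can overlap the other calls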
ASAP1 GAP inh: ASAP1 ArfGAP inhibition; Q9ULH1; ASAP1-stimulated ARF1 GTP hydrolysis, GDP FP detection; inhibition, % at 16.5 µM; 360,000 compounds, 0.19% hits; in the data active means inhibition above about 25%;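 further: 0% = vehicle with enzyme and substrate and 100% = no enzyme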
V-ATPase pHluor: alters yeast V-ATPase proton transport; S. cerevisiae, pHLuorin cytosolic pH fluorescence; response, % at 10 µM; 350,000 compounds, 0.37% hits; in the data active means response mostly above about 7.3%, no sharp cut-off; inactive means mostly below about 5.4%; further: actives read high
V-ATPase pH SP: modulates yeast V-ATPase proton transport | 980 compounds, 2% hits | S. cerevisiae pHLuorin cytosolic pH | AID 602197 | response, % at 10 µM | shares compounds with V-ATPase pHluor; in the data active means response above about 24%;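 further: plate controls were vehicle wells for no effect and positive control wells for full effect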
* marks the source's active call; other numbers are inactive results; ? = inconclusive; · = not tested or not shown. Rows were chosen to be rich in hits. Some 2.2% of all compounds tested hit in one or more screens of this group.

SMILES | CendR NRP1 mod | ARFGAP1 inh | Exocytosis inh | ASAP1 GAP inh | V-ATPase pHluor | V-ATPase pH SP
Cc1n[nH]c(=S)n1-c1ccc(Cl)cc1 | 11 | 0 | 0 | 8 | -2 | -2
O=C(CSc1nnc(-c2ccccc2)o1)NC1CCS(=O)(=O)C1 (centres undefined) | 10 | -8 | 4 | -12 | 3 | 3
Nc1nonc1-n1nnc(C(=O)N/N=C/c2cccnc2)c1CSc1ccccc1 | 6 | 10 | 5 | 5 | -1 | ·
COc1cc(C(=O)NCc2nnc(SCC(=O)N3CCOCC3)o2)cc(OC)c1OC | 4 | 11 | -12 | -5 | 16* | 0
Cc1ccc(S(=O)(=O)NCc2ccc3c(c2)OCO3)cc1 | · | -1 | · | -15 | · | ·
CCc1nn(C(C)C(=O)N(C)Cc2ccccc2)c(=O)c2cc3occc3n12 (centres undefined) | 2 | 7 | 2 | -6 | 12* | -1
O=S1(=O)CCSC[C@@H](CN2CCCC2)N1 | · | 7 | · | -3 | · | ·
O=C(COC(=O)CC1CC2CCC1C2)NCc1ccccc1 (centres undefined) | -2 | 8 | 3 | -5 | 0 | ·
COc1ccccc1NS(=O)(=O)c1cc(NC(=O)C(C)(C)C)ccc1N1CCOCC1 | -2 | 5 | -2 | -9 | 1 | ·
Cc1ccc(S(=O)(=O)N2CCN(c3ccccc3)CC2)cc1C(N)=O | 3 | -11 | -8 | 6 | 9.8* | -1
Cc1ccc(-c2ccc(/C=C3\C(=O)ON=C3c3ccccc3)o2)c([N+](=O)[O-])c1 | 0 | -6 | 106* | -12 | 2 | ·
CCCNC(=O)COC(=O)CCC(=O)c1ccc(F)cc1 | -6 | -13 | -2 | 6 | -8 | -1
O=C(NCCNC(=O)c1ccc(F)cc1)c1ccc(F)cc1 | 3 | 3 | 1 | -3 | 0 | 1
Cc1ccc(NC(=O)CSCc2ccco2)cc1 | -2 | 6 | -2 | -2 | -1 | ·
Cc1cc(C)c(C(=O)COC(=O)C2CCN(c3ccc(C(F)(F)F)cn3)CC2)c(C)c1 | -1 | -10 | 1 | 3 | 8.6* | 0
Cc1n[nH]c(=S)n1Cc1ccccc1 | -8 | -1 | 4 | 5 | 9.8* | -7
C#CCOCCOCCOCCNc1nc(N2CCN(C(=O)Cn3cc(CCO)nn3)CC2)nc(N2CCN(C(=O)[C@H](C)n3cc(CCCN=C(N)N)nn3)CC2)n1 | 23* | 8 | -3 | 2 | 2 | ·
Clc1ccc(-c2ccc(/C=N/Nc3cc(N4CCOCC4)nc(N4CCOCC4)n3)o2)cc1 | 15 | -11 | 83* | -1 | -7 | ·
COc1ccc(S(=O)(=O)/N=C2/C=CC(=O)C(C)=C2C)cc1 | 0 | · | 3 | · | -1 | ·
CC1CCCC(N2CCN(C(=O)c3ccc([N+](=O)[O-])cc3)CC2)C1 (centres undefined) | -4 | 3 | -6 | 4 | 3 | ·
COc1c(O)c(O)c2oc(-c3ccccc3)cc(=O)c2c1OC | -10 | 6 | -5 | 2 | 11* | 2
COCCCn1cnn2c(=O)c3ccccc3nc2c1=O | · | -1 | · | 9 | · | ·
CCOC(=O)Cn1c(=O)c(-c2ccccc2NCc2ccccc2)nc2ccccc21 | 1 | 7 | 8 | -2 | -1 | 3
CCOc1ccc(NC(=O)CN2C(=O)C3CC=CCC3C2=O)cc1 (centres undefined) | 11 | -4 | -5 | 3 | 0 | ·
CCCN(CCC)CC(O)COc1ccc2c(c1)OCO2 (centres undefined) | 13 | -3 | 6 | 9 | 8.9* | -4
SMILES | CendR NRP1 mod | ARFGAP1 inh | Exocytosis inh | ASAP1 GAP inh | V-ATPase pHluor | V-ATPase pH SP
O=C(NCC1(N2CCCCC2)CCCCC1)c1ccc(S(=O)(=O)N2CCCC2)cc1 | -3 | -12 | -2 | 10 | 7.8* | -7
COc1ccc(C2SCC(C(=O)O)N2C(C)=O)cc1 (centres undefined) | 13 | -13 | -4 | -2 | -6 | ·
CN1CCCCC(NC(=O)CCCl)C1=O (centres undefined) | · | -6 | · | 8 | · | ·
Cc1c(C(=O)NCc2ccc(F)cc2)sc(=O)n1Cc1ccccc1F | 6 | 0 | 4 | 0 | · | ·
Cn1cccc1CC(=O)NNC(=S)Nc1ccc(Cl)cc1Cl | 0 | 0 | 2 | -14 | 16* | -1
COc1cc(C2NC(=O)NC(C)=C2C(=O)OCc2ccc(C)cc2)cc(OC)c1O (centres undefined) | 0 | 10 | 2 | -11 | 9.5* | 1
CC(C)[C@H](NC(=O)c1ccc(F)cc1)C(=O)NC1=NCCS1 | 10 | -1 | 23 | 1 | -2 | 0
N#CC1=C(N)Oc2c(ccc3cccnc23)C1c1cccnc1 (centres undefined) | -1 | -1 | 0 | 3 | 9.7* | -1
Cc1ccc(C(=O)CSc2nnc(-c3ccccc3)o2)cc1 | 10 | 4 | 0 | -1 | -1 | 2
O=C(CSc1nnc(-c2ccccc2)o1)NC1CC1 | 5 | -1 | -1 | 0 | 0 | -1
O=C(NNc1nc2ccccc2s1)c1ccc(F)cc1 | -3 | -6 | -2 | -11 | 5.8* | 3
CCCN(C(=O)CCc1cn(CCC)c2ccccc12)c1ccc(Oc2cccnc2)cc1 | · | 2 | · | -6 | · | ·
CS(=O)(=O)Nc1cccc(NC(=O)c2cccc3c(-c4cccnc4)coc23)c1 | -6 | · | 2 | · | · | ·
COc1cc(OC)c(OC)cc1/C=N/n1c(C)nc2ccccc2c1=O | 3 | 8 | 2 | 4 | 14* | 0
CCOc1ccc(NC(=O)/C(C#N)=C/c2cn(CC(=O)O)c3ccccc23)cc1 | 1 | 6 | 2 | -7 | 7.1* | -1
COc1ccc(C(=O)CCC(=O)NC2=NCCS2)cc1 | -16 | 11 | 0 | -22 | 2 | -3
CCCCn1c(N)c(N(CC)C(=O)c2cccc(OCc3ccccc3)c2)c(=O)[nH]c1=O | 3 | -20 | 8 | -5 | 11* | 0
COCCn1c(=O)[nH]c2cc(C(=O)N3CCN(c4ccccc4OC)CC3)ccc2c1=O | -7 | -3 | -2 | 1 | 10* | 0
CCOc1ccccc1NC(=O)NNC(=O)c1ccc2ccccc2c1 | 17 | 8 | 3 | -6 | 13* | 2
CC1(c2ccc(F)cc2)OC(=O)c2c1ccc1ccccc21 (centres undefined) | -4 | 2 | 0 | 4 | -3 | ·
COc1ccc(C(=S)N2CCN(C)CC2)cc1Br | 4 | 0 | -2 | -10 | 8.0* | -1
O=C(NCc1ccco1)C(=O)NCC(c1ccco1)N1CCOCC1 (centres undefined) | 4 | -5 | -2 | 10 | 19* | -4
CN(CCOc1ccc(-c2ccn(S(=O)(=O)c3ccc(Cl)cc3)n2)cc1)c1ccccn1 | 0 | 14 | 2 | 0 | 10* | 1
